# Measurements reported in PMC2873069 (The journal of maternal-fetal & neonatal medicine : the …, 2010).
# “Also recorded” adds a separate entry of the source. Where two headings read alike, the source gives them in different places.
# Legend:
# [1] = test system: term human placental lobule; assay type: in vitro ADME; conditions: for fetal/maternal concentration ratio: HSA 30 mg/ml
# [2] = cited from earlier work
# [3] = test system: perfused placental tissue; test: Effect of bupropion on placental tissue viability; design: species or system human; conditions: for effect on placental viability and functional parameters: 150 ng/ml and 450 ng/ml bupropion
# [4] = cited from earlier work; for pharmacologic activity: hepatic metabolites
# placental tissue enzymes = test: Metabolism of bupropion by placental tissue during perfusion; conditions: end of 4 hours of perfusion
# [5] = assay type: physicochemical
# Method in brief: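 Test compound as the [3H] form recirculated for 4 h through the closed perfusion circuit (glassware, teflon tubing, tygon peristaltic-pump tubing) without placenta, in M199 with dextran 40, heparin, gentamicin, sulfamethoxazole and trimethoprim at 37 °C. Run without and with human serum albumin at 30 mg/mL. Loss of radiolabel from the medium was tracked over 4 h.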
# [6] = end of 4-hour perfusion, independent of initial concentration
# [7] = bupropion 150 ng/mL, 4 hours of perfusion
# [8] = bupropion 450 ng/mL, 4 hours of perfusion
molecule,measurement,setting,value
"Cc1cc(=O)n(-c2ccccc2)n1C [AP, antipyrine]",transplacental transfer to the fetal circuit,"[1]; antipyrine 20 μg/mL co-transfused marker, 4 hours",approximately 50%
same,binding to plasma proteins and human serum albumin,[2],minimal binding
CC(NC(C)(C)C)C(=O)c1cccc(Cl)c1 (centres unmarked) [bupropion],decline in concentration in the maternal circuit (shape),"[1]; 150 ng/ml, 4 hours",biphasic
same,time at which equilibrium was achieved in the fetal circuit,"[1]; 150 ng/ml, from time 0",180 min
same,fetal circuit concentration as % of initial concentration,"[1]; 450 ng/ml, end of 4 hours",23 ± 2%
same,fetal/maternal concentration ratio,"[1]; bupropion 150 ng/ml in maternal circuit, end of 4-hour perfusion",1.07 ± 0.22
same,fetal/maternal concentration ratio,"[1]; bupropion 450 ng/ml in maternal circuit, end of 4-hour perfusion",1.00 ± 0.14
same,fraction of drug remaining in the maternal circuit,[1]; [6],32 ± 5%
same,fraction of drug retained by placental tissue,[1]; [6],48 ± 6%
same,concentration in the fetal circuit at the end of the experiment,"[1]; initial maternal concentration 150 ng/ml, 4 hours",35 ± 4 ng/mL
same,concentration in the fetal circuit at the end of the experiment,"[1]; initial maternal concentration 450 ng/ml, 4 hours",104 ng/mL
same,effect on placental viability and functional parameters,[3],did not affect; also recorded: do not adversely affect
same,"O2 consumption, % of control period",[3]; [7],114 ± 37%
same,"O2 consumption, experimental period",[3]; [7],6.6 ± 1.6 mL/min/kg
same,"O2 transfer, % control period",[3]; [7],56 ± 21%
same,"O2 transfer, experimental period",[3]; [7],0.22 ± 0.1 mL/min/kg
same,"O2 consumption, % of control period",[3]; [8],98 + 38%
same,"O2 consumption, experimental period",[3]; [8],3.7 + 1.2 mL/min kg
same,"O2 transfer, % control period",[3]; [8],43 + 16%
same,release of hCG at the end of the experimental period (control period = 100%),[3]; bupropion transfused in presence of HSA,94 ± 12%
same,octanol/water partition coefficient,[2]; no reference given,3.21
same,pKa,[2]; no reference given,7.6
CC(NC(C)(C)C)C(O)c1cccc(Cl)c1 (centres unmarked) [erythrohydrobupropion],pharmacologic activity,[4],very low activity
C[C@H]1NC(C)(C)CO[C@]1(O)c1cccc(Cl)c1 [hydroxybupropion],pharmacologic activity relative to the parent compound,[4]; hepatic metabolite,~50%
C[C@H](NC(C)(C)C)[C@@H](O)c1cccc(Cl)c1 [threohydrobupropion],effect on placental viability and functional parameters,[3],do not adversely affect
same,pharmacologic activity,[4],very low activity
same,ratio of metabolite to parent drug in placental tissue,placental tissue enzymes,0.06
same,ratio of metabolite to parent drug in the fetal circuit,placental tissue enzymes,0.07
same,ratio of metabolite to parent drug in the maternal circuit,placental tissue enzymes,0.08
[^3H]-bupropion,binding to glassware and teflon tubing,[5]; 4 hours recirculation in absence of placenta,negligible
same,decline of initial amount in the medium,"[5]; 4 hours recirculation in absence of placenta, no HSA",40%
same,reduction of binding to tygon tubing,[5]; after addition of 30 mg/mL HSA to the perfusion medium,25%
